The text below walks through data of ChEMBL document CHEMBL1667831, “Synthesis and biological evaluation of 2-aminoimidazole/carbamate hybrid anti-biofilm and anti-microbial agents” (Bioorg Med Chem Lett, 2011).

SMILES strings stand for the structures.

Series [1] has as its system Acinetobacter baumannii. In words: Antibacterial activity against multi-drug resistant Acinetobacter baumannii ATCC BAA-1605. It is filed as functional. The essentials:
(§1)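 MIC, the minimum inhibitory concentration, measured against planktonic bacteria.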

Series [2] in a line: Cytotoxicity against sheep RBC assessed hemolysis. To be noted: sheep red blood cells, read-out: HD50 (the source's name). It is filed as cell-based, Ovis aries, Erythrocyte. The essentials: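 Red blood cell hemolysis assay using defibrinated sheep blood. HD50 is the concentration at which 50% hemolysis is observed.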
For series [3], the system named is Staphylococcus aureus. Put plainly: Antibacterial activity against Staphylococcus aureus ATCC 29213. It is filed as functional. The essentials: as §1
Series [4] deals with Staphylococcus aureus. In words: Antibacterial activity against methicillin-resistant Staphylococcus aureus. It is filed as functional. The method, boiled down: as §1
In series [5] the test system is Acinetobacter baumannii. Put plainly: Antibacterial activity against Acinetobacter baumannii ATCC 19606. It is filed as functional. The following applies: ATCC 19606 = CIP 70.34 = JCM 6841. The essentials: as §1
The test system of series [6] is Pseudomonas aeruginosa. Put plainly: Antibiofilm activity against Pseudomonas aeruginosa PA14. The format is functional, organism-based. The essentials: (§2)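 Crystal violet reporter assay of biofilm formation, run as a dose-response. IC50 is the concentration inhibiting 50% of biofilm formation. Highest concentration tested 200 µM.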
Series [7] concerns Pseudomonas aeruginosa. In words: Antibacterial activity against Pseudomonas aeruginosa PA14. It is filed as functional.
Series [8] has as its system Acinetobacter baumannii. In words: Antibiofilm activity against Acinetobacter baumannii ATCC 19606. The following applies: ATCC 19606 = CIP 70.34 = JCM 6841. It is filed as functional, organism-based. The method, boiled down:
as §2

Series [9] concerns Staphylococcus aureus. In words: Antibiofilm activity against methicillin-resistant Staphylococcus aureus. It is filed as functional, organism-based. The essentials: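 Biofilm inhibition dose-response study. Biofilm formation is quantified with a crystal violet reporter assay. IC50 is the concentration that inhibits 50% of biofilm formation.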
Series [10] has as its system Staphylococcus aureus. Put plainly: Antibiofilm activity against Staphylococcus aureus ATCC 29213 assessed as biofilm dispersal. It is filed as functional, organism-based. The essentials:
(§3)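 Dispersal of pre-formed biofilms, tested in dose-response. The value reported is EC50.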

Series [11] has as its system Staphylococcus aureus. Put plainly: Antibiofilm activity against methicillin-resistant Staphylococcus aureus assessed as biofilm dispersal. The format is functional, organism-based. The method, boiled down: as §3
Series [12] has as its system Acinetobacter baumannii. In words: Antibiofilm activity against Acinetobacter baumannii ATCC 19606 assessed as biofilm dispersal. The format is functional, organism-based. The following applies: ATCC 19606 = CIP 70.34 = JCM 6841. The essentials:
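Dispersal of pre-formed A. baumannii biofilms, run as a dose-response. EC50 values are reported for dispersal.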

As for `CC(C)[C@@H]1CC[C@@H](C)C[C@H]1OC(=O)NCCn1cc(CCCCCc2c[nH]c(N)n2)nn1.Cl`, the MIC is 128 µg/mL in series [1]; 16 µg/mL in series [3]; 64 µg/mL in series [4]; 64 µg/mL in series [5]; greater than 128 µg/mL in series [7]. Moreover, in series [2], the HC50 was determined as 474 µM. Moreover, the results for the half-maximal inhibitory concentration (IC50) in series [6], in series [8] and in [9] were 58.7 µM, 94.9 µM and 29.9 µM, respectively.
As for `CC(C)[C@@H]1CC[C@@H](C)C[C@H]1OC(=O)N(CCCCCCc1cn(CCCCCc2c[nH]c(N)n2)nn1)CCc1ccccn1.Cl`, the minimal inhibitory concentration (MIC) was 16 µg/mL in series [1]; 4 µg/mL in series [3]; 8 µg/mL in series [4]; 16 µg/mL in [5]; greater than 128 µg/mL in series [7]. The HC50 in series [2] was determined as 93.8 µM. Further, the EC50 was greater than 200 µM in series [10], greater than 200 µM in series [11] and 37.5 µM in series [12]. Also, the half-inhibitory concentration (IC50) in series [6] was greater than 200 µM; in series [8], 19.2 µM.
For the compound `CC(C)[C@@H]1CC[C@@H](C)C[C@H]1OC(=O)N(CCCCCCc1cn(CCCCCCCc2c[nH]c(N)n2)nn1)CCc1ccccn1.Cl`, the minimum inhibitory concentration (MIC) in series [1] was greater than 128 µg/mL; in series [3], 4 µg/mL; in series [4], 4 µg/mL; in [5], greater than 128 µg/mL; in series [7] it was greater than 128 µg/mL. In [2], the HC50 stood at 42.7 µM. Moreover, the EC50 in series [10] was 32.5 µM; in series [11], 38.1 µM; in [12] it was 20.6 µM. Besides, the results for the IC50 in [6] and in [8] were greater than 200 µM and 16.7 µM, respectively.
In the case of `CC(C)[C@@H]1CC[C@@H](C)C[C@H]1OC(=O)NCCCCCCCc1c[nH]c(N)n1.Cl`, the MIC is 8 µg/mL in series [1]; 8 µg/mL in series [3]; 8 µg/mL in series [4]; 8 µg/mL in series [5]; 64 µg/mL in series [7]. Also, in series [2], the HC50 stood at 474 µM. For the same compound, the half-maximal effective concentration (EC50) was found to be 38.8 µM in series [10], 53.5 µM in [11] and 68.3 µM in [12]. This compound also came in with a concentration for half-maximal inhibition (IC50) in series [8] of 16.7 µM.
As for `CC(C)[C@@H]1CC[C@@H](C)C[C@H]1OC(=O)N(CCCCCCc1cn(CCCCCCc2c[nH]c(N)n2)nn1)CCc1ccccn1.Cl`, the minimal inhibitory concentration (MIC) in series [1] is greater than 128 µg/mL; in [3], 4 µg/mL; in [4] it was 4 µg/mL; in series [5] it was 32 µg/mL; in series [7], greater than 128 µg/mL. Further, in series [2], the HC50 was 46 µM. Further, the half-inhibitory concentration (IC50) in [6] is greater than 200 µM; in [8], 18.4 µM.
For the compound `CC(=O)NCCCCCCc1cn(CCCCCc2c[nH]c(N)n2)nn1.Cl`, the MIC in [1], in series [3], in series [4], in series [5] and in series [7] was greater than 128 µg/mL in each case. In addition, in series [2], the HC50 was greater than 800 µM. Also, the IC50 in series [6], in series [8] and in series [9] was greater than 200 µM throughout.
Turning to `CC(C)[C@@H]1CC[C@@H](C)C[C@H]1OC(=O)NCCCCCc1c[nH]c(N)n1.Cl`, the MIC in [1], in series [3], in series [4], in series [5] and in series [7] was 32 µg/mL each time. Further, the HC50 in [2] amounted to 464 µM. Further, the results for the IC50 in series [6] and in [8] were 18 µM and 19.2 µM, respectively.
In the case of `CC(C)[C@@H]1CC[C@@H](C)C[C@H]1OC(=O)NCCCn1cc(CCCCCc2c[nH]c(N)n2)nn1.Cl`, the MIC came out at 64 µg/mL in series [1]; 16 µg/mL in [3]; 16 µg/mL in series [4]; 64 µg/mL in series [5]; 64 µg/mL in series [7]. In addition, the HC50 in [2] came out at 318 µM. The 50% inhibitory concentration (IC50) in series [6] was determined as 40.3 µM; in [9], 20.5 µM.
Consider `CC(C)[C@@H]1CC[C@@H](C)C[C@H]1OC(=O)NCCCCCCc1c[nH]c(N)n1.Cl`, for which the MIC in [1] came out at 16 µg/mL; in series [3], 8 µg/mL; in [4], 8 µg/mL; in series [5], 16 µg/mL; in series [7] it was 64 µg/mL. Also, the HC50 in series [2] was 229 µM. Moreover, the midpoint of inhibition in series [6], the IC50, lay at 18 µM.

Usually MIC stands for the lowest concentration found to suppress growth. High values mean a need for much substance, low ones inhibition by little substance. For orientation: IC50 means the concentration at which inhibition is half-maximal. Read a high IC50 as weaker potency. What is called EC50 is the concentration needed to bring the measured effect to its halfway point.
